Experimental data from ChEMBL document CHEMBL2401686, “Synthesis of novel 1-[5-(4-methoxy-phenyl)-[1,3,4]oxadiazol-2-yl]-piperazine derivatives and evaluation of their in vivo anticonvulsant activity” (Eur J Med Chem, 2013).

Columns and labels:
Mus musculus [1] = assay: Neurotoxicity in mouse assessed as inability to maintain equilibrium on rod at 100 mg/kg, po after 4 hrs by rotarod test relative to control; assay type: toxicity, organism-based; set-up: dose 100 mg/kg, route oral; conditions: in vivo
Outline: (§1)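 Mice pre-trained on accelerating rotorod (10 rpm, rod diameter 3.2 cm), then dosed orally at 100 mg/kg. Neurotoxicity is failure to keep equilibrium on the rod for at least 1 min in each of three trials, checked at 0.5, 1, 2 and 4 h. Reported as animals showing neurotoxicity per number tested (n = 4); phenytoin standard.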

Mus musculus [2] = assay: Neurotoxicity in mouse assessed as inability to maintain equilibrium on rod at 100 mg/kg, po after 1 hr by rotarod test relative to control; assay type: toxicity, organism-based; set-up: dose 100 mg/kg, route oral; conditions: in vivo; outline: as §1
Rattus norvegicus [3] = assay: Anticonvulsant activity in Wistar rat maximal electroshock seizure model assessed as decrease in ratio of extension phase and flexion phase at 100 mg/kg, po administered 30 mins prior to test; assay type: functional
Outline: (§2)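 Male Wistar rats, n = 6 per group; 100 mg/kg given orally as solution in 1% sodium carboxymethyl cellulose, 30 min before maximal electroshock; observed 2 min. E/F is extension phase (s)/flexion phase (s). % protection = (control − test)/control × 100 against vehicle control; phenytoin 100 mg/kg reference; mean values.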

Mus musculus [4] = assay: Neurotoxicity in mouse assessed as inability to maintain equilibrium on rod at 100 mg/kg, po after 0.5 hrs by rotarod test relative to control; assay type: toxicity, organism-based; set-up: dose 100 mg/kg, route oral; conditions: in vivo; outline: as §1
Rattus norvegicus [5] = assay: Anticonvulsant activity in Wistar rat assessed as protection against maximal electroshock-induced seizure at 100 mg/kg, po administered 30 mins prior to test relative to control; assay type: functional; outline: as §2
Mus musculus [6] = assay: Neurotoxicity in mouse assessed as inability to maintain equilibrium on rod at 100 mg/kg, po after 2 hrs by rotarod test relative to control; assay type: toxicity, organism-based; set-up: dose 100 mg/kg, route oral; conditions: in vivo; outline: as §1

| SMILES | Activity (Mus musculus [1]) [%] | Activity (Mus musculus [2]) [%] | Ratio (Rattus norvegicus [3]) | Activity (Mus musculus [4]) [%] | Activity (Rattus norvegicus [5]) [%] | Activity (Mus musculus [6]) [%] |
| --- | --- | --- | --- | --- | --- | --- |
| COc1ccc(-c2nnc(N3CCN(S(=O)(=O)c4ccc(C#N)cc4)CC3)o2)cc1 | 0 | 0 | 6.34 | 0 | 42.4 | 0 |
| COc1ccc(-c2nnc(N3CCN(S(C)(=O)=O)CC3)o2)cc1 | 25 | 0 | 8.15 | 0 | 10.63 | 25 |
| COc1ccc(-c2nnc(N3CCN(S(=O)(=O)c4ccc(C(F)(F)F)cc4[N+](=O)[O-])CC3)o2)cc1 | – | – | 1.91 | – | 77.64 | – |
| COc1ccc(-c2nnc(N3CCN(S(=O)(=O)c4ccccc4[N+](=O)[O-])CC3)o2)cc1 | 0 | 0 | 5.49 | 0 | 59.64 | 0 |
| COc1ccc(-c2nnc(N3CCN(S(=O)(=O)c4ccc(Oc5ccccc5)cc4)CC3)o2)cc1 | 0 | 0 | 1.96 | 0 | 74.31 | 0 |
| COc1ccc(-c2nnc(N3CCN(S(=O)(=O)c4ccc(Br)c(C)c4)CC3)o2)cc1 | 0 | 0 | 6.29 | 0 | 52.42 | 0 |
| COc1ccc(-c2nnc(N3CCN(S(=O)(=O)c4ccc(C(C)(C)C)cc4)CC3)o2)cc1 | 0 | 0 | 7.64 | 0 | 17.32 | 0 |
| COc1ccc(-c2nnc(N3CCN(S(=O)(=O)c4c(C)noc4C)CC3)o2)cc1 | 0 | 0 | 2.34 | 0 | 71.25 | 0 |
| COc1ccc(-c2nnc(N3CCN(S(=O)(=O)c4ccc(Br)cc4)CC3)o2)cc1 | 0 | 0 | 6.51 | 0 | 50.79 | 0 |
| O=C1NC(=O)C(c2ccccc2)(c2ccccc2)N1 [PHENYTOIN] | 0 | 0 | 1.98 | 0 | 75.88 | 0 |
| COc1ccc(-c2nnc(N3CCN(S(=O)(=O)c4ccc(C)cc4)CC3)o2)cc1 | 25 | 0 | 7.68 | 0 | 17.03 | 25 |
| COc1ccc(-c2nnc(N3CCN(S(=O)(=O)c4ccc(-c5ccccc5)cc4)CC3)o2)cc1 | 0 | 0 | 7.11 | 0 | 23.34 | 0 |
| COc1ccc(-c2nnc(N3CCN(S(=O)(=O)c4ccc5ccccc5c4)CC3)o2)cc1 | 25 | 0 | 6.96 | 0 | 31.54 | 25 |
| COc1ccc(-c2nnc(N3CCN(S(=O)(=O)c4ccc(I)cc4)CC3)o2)cc1 | 0 | 0 | 6.57 | 0 | 50.43 | 0 |
| COc1ccc(-c2nnc(N3CCN(S(=O)(=O)c4cccc(C(F)(F)F)c4)CC3)o2)cc1 | 0 | 0 | 6.11 | 0 | 53.01 | 0 |
| COc1ccc(-c2nnc(N3CCN(S(=O)(=O)c4cc(Cl)sc4Cl)CC3)o2)cc1 | 0 | 0 | 2.11 | 0 | 73.47 | 0 |
